Values after ≈ are worked out from the molar mass of the structure shown.

The values that follow come from ChEMBL document CHEMBL1125826, “Synthesis and biological activity of 5-amino- and 5-hydroxyquinolones, and the overwhelming influence of the remote N1-substituent in determining the structure-activity relationship” (1991).

What all share (type): functional
The subject of one experiment is Streptococcus pneumoniae. Kind of experiment: Antibacterial activity was determined against gram positive organism, Streptococcus pneumoniae SV-1. The settings on record: Streptococcus pneumoniae; read-out: MIC. Summed up: (§1)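 MIC (µg/mL) by standard microtitration against a panel of 10 Gram-positive and Gram-negative organisms; values averaged from multiple experiments.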

Experiment [1] has as its system Staphylococcus aureus. Put plainly: Antibacterial activity was determined against gram positive organism, Staphylococcus aureus H228. The settings on record: Staphylococcus aureus; read-out: MIC. Summed up:
as §1

The test system of experiment [2] is Staphylococcus aureus. Kind of experiment: Antibacterial activity was determined against gram positive organism, Staphylococcus aureus UC76. The method, boiled down:
as §1

For experiment [3], the system named is Bacteria. Put plainly: Antibacterial activity was determined against gram negative organism, Providencia rettgeri. M1771. As to conditions: Bacteria; read-out: MIC. Summed up:
as §1

The test system of the next experiment is Enterobacter cloacae. Put plainly: Antibacterial activity was determined against gram negative organism, Enterobacter cloacae MA2646. The settings on record: Enterobacter cloacae; read-out: MIC.
The next experiment relates to Pseudomonas aeruginosa. Put plainly: Antibacterial activity was determined against gram negative organism, Pseudomonas aeruginosa UI-18. As to conditions: Pseudomonas aeruginosa; read-out: MIC. Summed up:
as §1

Experiment [4] deals with DNA gyrase (Escherichia coli) (UniProt P0AES6+P0AES4). Kind of experiment: Minimum inhibitory concentration against Escherichia coli DNA-gyrase in supercoiling assay.
A further experiment deals with Escherichia coli. Put plainly: Antibacterial activity was determined against gram negative organism, Escherichia coli vogel. The settings on record: Escherichia coli; read-out: MIC. The method, boiled down: as §1
The subject of experiment [5] is Bacteria. Kind of experiment: MIC ratio measured as the mean MICs of gram-negative bacteria. Summed up:
(§2)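 Geometric mean of the microtitration MICs (µg/mL) over the Gram-negative organisms, and separately over the Gram-positive organisms, of the 10-strain panel; individual MICs averaged from multiple experiments.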

Experiment [6] has as its system Bacteria. Put plainly: MIC ratio measured as the mean MICs of gram-positive bacteria. Summed up: as §2
For another experiment, the system named is Streptococcus pyogenes. Kind of experiment: Antibacterial activity was determined against gram positive organism, Streptococcus pyogenes C203. The settings on record: Streptococcus pyogenes; read-out: MIC. The method, boiled down:
as §1

Another experiment relates to Enterococcus faecalis. Put plainly: Antibacterial activity was determined against gram positive organism, Streptococcus faecalis MGH-2. As to conditions: Enterococcus faecalis; read-out: MIC. The method, boiled down: as §1
The subject of another experiment is Klebsiella pneumoniae. Put plainly: Antibacterial activity was determined against gram negative organism, Klebsiella pneumoniae MGH-2. As to conditions: Klebsiella pneumoniae; read-out: MIC. The method, boiled down: as §1
Setting [7] is: Staphylococcus aureus, read-out: MIC.

For the molecule `CCn1cc(C(=O)O)c(=O)c2cc(F)c(N3CCNCC3)c(Cl)c21`, the MIC in the experiment on Streptococcus pneumoniae was found to be 3.1 µg/mL (≈ 8.76 µM); with Staphylococcus aureus [1], 0.4 µg/mL (≈ 1.13 µM); against Staphylococcus aureus [2] it was 0.2 µg/mL (≈ 0.565 µM); with Bacteria [3], 0.4 µg/mL (≈ 1.13 µM); in the experiment on Enterobacter cloacae it was 0.1 µg/mL (≈ 0.283 µM); in the experiment on Pseudomonas aeruginosa, 3.1 µg/mL (≈ 8.76 µM). Besides, the MIC turned out to be 2.5 µg/mL (≈ 7.07 µM) in [4]; 0.1 µg/mL (≈ 0.283 µM) with Escherichia coli; 3.1 µg/mL (≈ 8.76 µM) in the experiment on Streptococcus pyogenes; 3.1 µg/mL (≈ 8.76 µM) in the experiment with Enterococcus faecalis; 0.2 µg/mL (≈ 0.565 µM) in the experiment on Klebsiella pneumoniae. Moreover, the Geometric mean MIC over Gram-negative bacteria (µg/mL) in the experiment with Bacteria [5] was 0.3. For the same molecule, the “Geometric mean MIC over Gram-positive bacteria (µg/mL)” value in the experiment with Bacteria [6] is given as 1.19.
For the molecule `CCn1cc(C(=O)O)c(=O)c2cc(F)c(N3CCC(N)C3)c(F)c21` (stereo unspecified), the MIC in the experiment on Streptococcus pneumoniae came to 0.4 µg/mL (≈ 1.19 µM); in the experiment on Staphylococcus aureus [1] it was 0.4 µg/mL (≈ 1.19 µM); in the experiment on Staphylococcus aureus [2], 0.1 µg/mL (≈ 0.296 µM); in the experiment on Bacteria [3] it was 0.2 µg/mL (≈ 0.593 µM); in the experiment on Enterobacter cloacae it was 0.1 µg/mL (≈ 0.296 µM); in the experiment with Pseudomonas aeruginosa it was 0.4 µg/mL (≈ 1.19 µM). Moreover, the MIC in experiment [4] stood at 2.5 µg/mL (≈ 7.41 µM); with Escherichia coli, 0.1 µg/mL (≈ 0.296 µM); in the experiment with Streptococcus pyogenes it was 0.2 µg/mL (≈ 0.593 µM); in the experiment on Enterococcus faecalis, 0.4 µg/mL (≈ 1.19 µM); in the experiment on Klebsiella pneumoniae, 0.2 µg/mL (≈ 0.593 µM). In the experiment on Bacteria [5], the Geometric mean MIC over Gram-negative bacteria (µg/mL) is 0.17. Besides, the “Geometric mean MIC over Gram-positive bacteria (µg/mL)” value with Bacteria [6] worked out at 0.27.
For the molecule `CCNCC1CCN(c2c(F)cc3c(=O)c(C(=O)O)cn(CC)c3c2Cl)C1` (stereo unspecified), the MIC was found to be 0.05 µg/mL (≈ 0.126 µM) in the experiment with Streptococcus pneumoniae; 0.1 µg/mL (≈ 0.253 µM) with Staphylococcus aureus [1]; 0.025 µg/mL (≈ 0.0632 µM) against Staphylococcus aureus [2]; 0.8 µg/mL (≈ 2.02 µM) in the experiment with Bacteria [3]; 0.2 µg/mL (≈ 0.505 µM) in the experiment with Enterobacter cloacae; 12.5 µg/mL (≈ 31.6 µM) in the experiment with Pseudomonas aeruginosa. The MIC came out at 2.5 µg/mL (≈ 6.32 µM) in [4]; 0.2 µg/mL (≈ 0.505 µM) with Escherichia coli; 0.05 µg/mL (≈ 0.126 µM) in the experiment on Streptococcus pyogenes; 0.1 µg/mL (≈ 0.253 µM) in the experiment with Enterococcus faecalis; 0.4 µg/mL (≈ 1.01 µM) in the experiment with Klebsiella pneumoniae. In the experiment with Bacteria [5], the Geometric mean MIC over Gram-negative bacteria (µg/mL) came out at 0.69. The “Geometric mean MIC over Gram-positive bacteria (µg/mL)” value with Bacteria [6] is reported as 0.057.
On to `CCn1cc(C(=O)O)c(=O)c2c(N)c(F)c(N3CC(C)NC(C)C3)c(Cl)c21` (stereo unspecified), for which the MIC was found to be 25 µg/mL (≈ 63 µM) in the experiment with Streptococcus pneumoniae; 3.1 µg/mL (≈ 7.81 µM) with Staphylococcus aureus [1]; 1.6 µg/mL (≈ 4.03 µM) in the experiment with Staphylococcus aureus [2] (setting [7]); 6.3 µg/mL (≈ 15.9 µM) in the experiment with Bacteria [3]; 1.6 µg/mL (≈ 4.03 µM) with Enterobacter cloacae; 12.5 µg/mL (≈ 31.5 µM) with Pseudomonas aeruginosa. Besides, the MIC in [4] came to 7.5 µg/mL (≈ 18.9 µM); with Escherichia coli, 1.6 µg/mL (≈ 4.03 µM); in the experiment with Streptococcus pyogenes, 25 µg/mL (≈ 63 µM); with Enterococcus faecalis, 12.5 µg/mL (≈ 31.5 µM); in the experiment on Klebsiella pneumoniae it was 6.3 µg/mL (≈ 15.9 µM). In the experiment with Bacteria [5], the Geometric mean MIC over Gram-negative bacteria (µg/mL) turned out to be 4.18. The “Geometric mean MIC over Gram-positive bacteria (µg/mL)” value in the experiment on Bacteria [6] is listed as 8.27.
On to `CCn1cc(C(=O)O)c(=O)c2cc(F)c(N3CC(C)NC(C)C3)c(F)c21` (stereo unspecified), for which the MIC in the experiment on Streptococcus pneumoniae amounted to 6.3 µg/mL (≈ 17.2 µM); with Staphylococcus aureus [1], 1.6 µg/mL (≈ 4.38 µM); with Staphylococcus aureus [2], 0.8 µg/mL (≈ 2.19 µM); in the experiment on Bacteria [3], 1.6 µg/mL (≈ 4.38 µM); in the experiment with Enterobacter cloacae it was 0.2 µg/mL (≈ 0.547 µM); with Pseudomonas aeruginosa it was 12.5 µg/mL (≈ 34.2 µM). The MIC in experiment [4] turned out to be 3.8 µg/mL (≈ 10.4 µM); in the experiment on Escherichia coli, 0.2 µg/mL (≈ 0.547 µM); with Streptococcus pyogenes, 6.3 µg/mL (≈ 17.2 µM); in the experiment on Enterococcus faecalis, 6.3 µg/mL (≈ 17.2 µM); with Klebsiella pneumoniae, 0.4 µg/mL (≈ 1.09 µM). The Geometric mean MIC over Gram-negative bacteria (µg/mL) in the experiment on Bacteria [5] stood at 0.79. Moreover, the “Geometric mean MIC over Gram-positive bacteria (µg/mL)” value in the experiment with Bacteria [6] turned out to be 3.17.
Consider `CCn1cc(C(=O)O)c(=O)c2c(O)c(F)c(N3CC(C)NC(C)C3)c(F)c21` (stereo unspecified), for which the MIC is 50 µg/mL (≈ 131 µM) in the experiment with Streptococcus pneumoniae; 6.3 µg/mL (≈ 16.5 µM) with Staphylococcus aureus [1]; 3.1 µg/mL (≈ 8.13 µM) in the experiment on Staphylococcus aureus [2] (setting [7]); 6.3 µg/mL (≈ 16.5 µM) in the experiment on Bacteria [3]; 0.8 µg/mL (≈ 2.1 µM) in the experiment with Enterobacter cloacae; 12.5 µg/mL (≈ 32.8 µM) with Pseudomonas aeruginosa. In addition, the MIC worked out at 5 µg/mL (≈ 13.1 µM) in experiment [4]; 0.8 µg/mL (≈ 2.1 µM) with Escherichia coli; 50 µg/mL (≈ 131 µM) in the experiment on Streptococcus pyogenes; 25 µg/mL (≈ 65.6 µM) in the experiment with Enterococcus faecalis; 1.6 µg/mL (≈ 4.2 µM) in the experiment on Klebsiella pneumoniae. For the same molecule, the Geometric mean MIC over Gram-negative bacteria (µg/mL) in the experiment on Bacteria [5] worked out at 2.41. Moreover, in the experiment on Bacteria [6], the “Geometric mean MIC over Gram-positive bacteria (µg/mL)” value amounted to 16.49.
Consider `CCn1cc(C(=O)O)c(=O)c2cc(F)c(N3CC(C)NC(C)C3)c(Cl)c21` (stereo unspecified), for which the MIC in the experiment with Streptococcus pneumoniae worked out at 12.5 µg/mL (≈ 32.7 µM); in the experiment on Staphylococcus aureus [1], 3.1 µg/mL (≈ 8.12 µM); in the experiment with Staphylococcus aureus [2], 1.6 µg/mL (≈ 4.19 µM); in the experiment with Bacteria [3], 6.3 µg/mL (≈ 16.5 µM); in the experiment with Enterobacter cloacae, 3.1 µg/mL (≈ 8.12 µM); with Pseudomonas aeruginosa, 12.5 µg/mL (≈ 32.7 µM). The MIC amounted to 5 µg/mL (≈ 13.1 µM) in experiment [4]; 1.6 µg/mL (≈ 4.19 µM) in the experiment with Escherichia coli; 12.5 µg/mL (≈ 32.7 µM) with Streptococcus pyogenes; 12.5 µg/mL (≈ 32.7 µM) with Enterococcus faecalis; 3.1 µg/mL (≈ 8.12 µM) in the experiment with Klebsiella pneumoniae. Further, the Geometric mean MIC over Gram-negative bacteria (µg/mL) in the experiment with Bacteria [5] was 4.14. For the same molecule, in the experiment with Bacteria [6], the “Geometric mean MIC over Gram-positive bacteria (µg/mL)” value is on record as 6.27.
